697 NFkB inh: inhibitors of the PMA/ionomycin-induced NF-kB reporter in 697 B cells; 697 B-cell NF-kB luciferase reporter, 16 h; AID 435022; 330,000 tested, 0.33% active; inhibition, % at 4 µM; in the data active means inhibition above about 35%
GalR3 antag: human GalR3 antagonism; HEK293 GalR3-CNG cAMP membrane potential fluorescence; galR3 body fused to GalR1 C-terminus; AID 651719; O60755; 360,000 tested, 0.44% active; inhibition, % at 3 µM;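 active means inhibition above the screen-wide average plus 3 SD, cut at about 13% in these data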;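 further: forskolin and galanin both at EC90 stimulate the cells; cAMP rise reported by CNG channel membrane potential dye signal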
Target sequence (O60755 1-299 limits assumed): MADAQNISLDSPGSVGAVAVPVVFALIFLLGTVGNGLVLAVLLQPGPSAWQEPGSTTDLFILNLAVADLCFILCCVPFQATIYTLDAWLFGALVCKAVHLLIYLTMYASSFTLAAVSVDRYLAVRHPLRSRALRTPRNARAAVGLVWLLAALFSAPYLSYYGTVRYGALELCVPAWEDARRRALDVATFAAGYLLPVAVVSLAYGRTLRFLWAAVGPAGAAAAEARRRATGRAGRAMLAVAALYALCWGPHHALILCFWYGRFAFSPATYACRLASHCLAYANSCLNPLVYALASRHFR
NR2E3 ag-1: agonists of human nuclear receptor NR2E3. Q9Y5X4. GST-NR2E3/biotin-RetCOR TR-FRET, 1536-well. inhibition of corepressor binding, % at 4.78 µM. 320,000 tested, 0.12% active. AID 2300;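 active means percent inhibition above the cutoff of mean plus 3 SD of all tested compounds, set per screening campaign, cut at about 20% in these data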
Target sequence (Q9Y5X4 whole entry, looked up): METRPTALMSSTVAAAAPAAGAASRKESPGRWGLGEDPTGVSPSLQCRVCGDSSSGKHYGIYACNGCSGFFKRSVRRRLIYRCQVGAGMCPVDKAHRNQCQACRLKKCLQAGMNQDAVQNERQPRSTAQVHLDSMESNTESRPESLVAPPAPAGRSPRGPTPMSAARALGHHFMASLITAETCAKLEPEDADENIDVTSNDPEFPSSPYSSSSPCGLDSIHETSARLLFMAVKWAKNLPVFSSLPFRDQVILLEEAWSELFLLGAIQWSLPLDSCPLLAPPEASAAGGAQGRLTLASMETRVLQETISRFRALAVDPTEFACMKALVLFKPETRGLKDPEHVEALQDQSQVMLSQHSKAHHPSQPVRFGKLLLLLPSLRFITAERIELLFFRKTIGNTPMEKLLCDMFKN
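System: GST-tagged NR2E3 plus biotinylated RetCOR corepressor; Amount: 1.35 nM GST-tagged NR2E3 final; Dosing: single nominal compound dose of 4.8 µM; Schedule: 5 h incubation at 4 °C; Technique: TR-FRET with europium anti-GST and streptavidin-D2, 340 nm excitation; Controls: biotin wells as high control, 0.6% DMSO wells as low control.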
Gli-Sufu antag: blocks Gli-Sufu signaling in a luciferase reporter | Sufu-KO-LIGHT fibroblasts, Gli luciferase reporter luminescence | inhibition, % at 5 µM | 340,000 tested, 0.74% active;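 active means inhibition above about 55%, limit read from the data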
NR2E3 ag-2: agonists of human NR2E3 nuclear receptor; CHO-S Gal4-NCOR/VP16-NR2E3 two-hybrid, luciferase; inhibition of corepressor binding, % at 3.98 µM; 360,000 tested, 0.35% active; AID 602229;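 active means inhibition above the mean of all tested compounds plus 3 SD, cut at about 70% in these data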;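 further: higher means lower luciferase signal from less NR2E3 corepressor binding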
Jurkat NFkB inh: inhibitors of the PMA/ionomycin-induced NF-kB reporter in Jurkat cells; PMA/ionomycin-induced NF-kB luciferase reporter, luminescence; inhibition, % at 4 µM; 330,000 tested, 0.53% active; AID 435003; in the data active means inhibition above about 50%
NR2E3 ag confirm: NR2E3 agonism confirmed in two-hybrid assay; 2,300 tested, 51% active; AID 624378; inhibition, % at 3.98 µM; shares compounds with NR2E3 ag-2; CHO-S mammalian two-hybrid NR2E3-NCOR, luciferase luminescence;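 active means average inhibition above a cutoff equal to the mean inhibition of all tested compounds plus one SD, cut at about 70% in these data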
VP16 counter: counter-screen for NR2E3 agonists: GAL4-VP16 reporter inhibitors; inhibition, % at 3.98 µM; 2,300 tested, 29% active; CHO-S GAL4-VP16 luciferase reporter, luminescence; AID 624379; shares compounds with NR2E3 ag-2;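 active means mean inhibition above a cutoff equal to the average over all tested compounds plus one standard deviation, cut at about 70% in these data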;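 further: luciferase from a UAS reporter driven by GAL4-VP16 transactivation; higher means less reporter light so more repression of VP16 activity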
Each line names hits and unclear results; the compound was inactive in the other large screens (follow-up assays come after a bar, where shown). A selection: hits, their analogues and other compounds. The true share with any hit is near 1.8%.

Cc1ccc(C(=O)CNc2ccc(Cl)cc2)cc1	none
CSc1ccc(CN2C(=O)C(F)(F)Oc3c(C(C)=O)cccc32)cc1	none (no result: 697 NFkB inh, GalR3 antag, NR2E3 ag-1, Gli-Sufu antag, Jurkat NFkB inh) | NR2E3 ag confirm inactive | VP16 counter inactive
CCOc1ccc(CN(C)C(=O)CCc2ccc(S(=O)(=O)N3CCCCCC3)cc2)cc1	none
Cc1coc2cc3oc(=O)c(CCC(=O)NC4CC4)c(C)c3cc12	NR2E3 ag-2 70 | NR2E3 ag confirm 85 | VP16 counter inactive
Cc1onc(-c2ccccc2Cl)c1C(=O)Nc1nc2c(s1)CCCC2	NR2E3 ag-2 81.9 | NR2E3 ag confirm 86.5 | VP16 counter inactive
CCCCCCCCSC1=CC(=O)C(OC)=C(OC)C1=O	none (no result: 697 NFkB inh, NR2E3 ag-1, Gli-Sufu antag, Jurkat NFkB inh) | NR2E3 ag confirm 93 | VP16 counter inactive
CCCN(C(=O)CCc1cn(CCC)c2ccccc12)c1ccc(N(C)c2ccccn2)cc1	none (no result: 697 NFkB inh, NR2E3 ag-1, Gli-Sufu antag, NR2E3 ag-2, Jurkat NFkB inh)
Cc1cc(NC(=O)COC(=O)c2cnccn2)ccc1Br	none (no result: NR2E3 ag-1)
O=C(c1cnn(-c2ccccc2)c1)c1cc(Br)ccc1O	none
CC(=O)N1c2ccc(S(=O)(=O)N3CCCC(C(=O)Nc4ccc(C)cc4)C3)cc2CC1C (stereo not drawn)	none (no result: 697 NFkB inh, NR2E3 ag-1, Gli-Sufu antag, Jurkat NFkB inh)
COc1ccc(CN(C2CCCC2)S(=O)(=O)c2cc(Br)ccc2Br)c(OC)c1	none (no result: 697 NFkB inh, NR2E3 ag-1, Gli-Sufu antag, NR2E3 ag-2, Jurkat NFkB inh)
COCC(C)n1c(C)cc(C(=O)CSc2nc3ccccc3c(=O)[nH]2)c1C (stereo not drawn)	none | NR2E3 ag confirm inactive | VP16 counter inactive
C[C@@H]1CN([C@H](C)CO)C(=O)c2cc(Br)cnc2O[C@H]1CN(C)Cc1ccccc1F	none (no result: 697 NFkB inh, NR2E3 ag-1, Gli-Sufu antag, NR2E3 ag-2, Jurkat NFkB inh)
CCN(CC(=O)Nc1c(F)cccc1F)C(=O)Cc1ccc2c(c1)CCC2	none
COc1ccccc1Oc1ncnc2sccc12	none
CC(C)C[C@@H](CN1CCCC1CN1C(=S)NC[C@@H]1Cc1ccc(O)cc1)N1C[C@H](Cc2ccccc2)N(CCc2ccccc2)C1=S (stereo partly drawn)	none (no result: 697 NFkB inh, NR2E3 ag-1, Jurkat NFkB inh)
CC(C)(C)c1ccc(OCC(O)CN2CCc3ccccc3C2)cc1 (stereo not drawn)	NR2E3 ag-2 85 | NR2E3 ag confirm inactive | VP16 counter inactive
CCN(CC)C(=O)CSC(Nc1ccc(F)cc1)=C(C#N)C#N	none
Cc1cc(C(=O)OCC(=O)Nc2ccc(F)cc2)c(C)o1	NR2E3 ag-2 74 | NR2E3 ag confirm inactive | VP16 counter inactive
COC1=CC(=O)c2nc(Cl)ccc2C1=O	none (no result: 697 NFkB inh, NR2E3 ag-1, Gli-Sufu antag, Jurkat NFkB inh) | NR2E3 ag confirm inactive | VP16 counter inactive
CN1CCN(c2ccc(C(=O)c3ccccc3)cc2[N+](=O)[O-])CC1	none
COCCOC1CCN(C(=O)c2cc(COc3ccc(-n4cncn4)cc3)on2)CC1	none
COc1ccccc1NS(=O)(=O)c1ccc(O)c(C(=O)OCC(=O)Nc2ccccc2F)c1	none
CCOC1=C2CN(S(=O)(=O)c3ccc(C)cc3)[C@H](c3ccccc3)C[C@@H]2N(S(=O)(=O)c2ccccc2C)[C@H](c2ccccc2)C1	none (no result: 697 NFkB inh, NR2E3 ag-1, Gli-Sufu antag, Jurkat NFkB inh)
COc1ccc(CNc2ncnc3c2[nH]c2cc(OC)c(OC)cc23)cc1	none
COc1cc(NC(C(=O)Nc2cccc(C(C)=O)c2)c2ccccc2)cc(OC)c1OC (stereo not drawn)	none | NR2E3 ag confirm inactive | VP16 counter inactive
S=C(Nc1cccnc1)NC1CCCCCCC1	none
O=C(CC1SC(N2CCOCC2)=NC1=O)Nc1ccccc1Cl (stereo not drawn)	none
Cc1csc(SC(C)C(=O)Nc2ccccc2C)n1 (stereo not drawn)	none
Cc1oc(-c2ccccc2)cc1C(=O)Nc1ccc(N(C)C)cc1	none
CCOC(=O)N1CCC(NC(=O)C2CCCN(Cc3nc(-c4cccc(C)c4)oc3C)C2)CC1 (stereo not drawn)	NR2E3 ag-2 75 | NR2E3 ag confirm 76 | VP16 counter inactive
CC(C)(C)S(=O)(=O)N1C[C@H]2C(=C(CCO)C[C@H]3C(=O)N(c4ccccc4)C(=O)[C@H]32)[C@@H]1CCO	none (no result: 697 NFkB inh, NR2E3 ag-1, Gli-Sufu antag, NR2E3 ag-2, Jurkat NFkB inh)
O=C(NCc1ccccc1)[C@H]1CCCN1C(=O)[C@H]1CCCN1C(=O)c1ccccc1	none (no result: 697 NFkB inh, NR2E3 ag-1, Gli-Sufu antag, NR2E3 ag-2, Jurkat NFkB inh)
Cc1ccc(CSC(Nc2ccc(F)cc2)=C(C#N)C#N)cc1	NR2E3 ag-2 98.8 | NR2E3 ag confirm 98.7 | VP16 counter 89.8
C=C(C(=O)c1ccccc1)C(C)C(=C)C(=O)c1ccccc1	none (no result: 697 NFkB inh, Jurkat NFkB inh) | NR2E3 ag confirm 79 | VP16 counter inactive
c1ccc2c(c1)[nH]c1c(N3CCCC3)ncnc12	none | NR2E3 ag confirm inactive | VP16 counter inactive
O=C(c1cccc(S(=O)(=O)N2CCCC2)c1)N1CCN(c2ccccc2)CC1	none
c1ccc(N2CC3CCc4ccccc4C3=N2)cc1 (stereo not drawn)	none
Cc1cccc(-c2nc(CN3CCCC(C(=O)NC4CCCC4)C3)c(C)o2)c1 (stereo not drawn)	none
CC(NC(=O)C(=O)N1CCCCC1)C(c1cccs1)N1CCN(C)CC1 (stereo not drawn)	none
NS(=O)(=O)c1ccc(CCNC(=O)CSc2ccc(Cl)cc2Cl)cc1	none
C/C(=N\O)C(C)NC(=O)c1ccccc1 (stereo not drawn)	none
Oc1ccccc1N=Cc1ccc[nH]1	none | NR2E3 ag confirm inactive | VP16 counter inactive
O=C(c1ccc(O)c(Br)c1)c1cc(Br)ccc1O	NR2E3 ag-2 85 (no result: 697 NFkB inh, NR2E3 ag-1, Jurkat NFkB inh) | NR2E3 ag confirm 96 | VP16 counter 74
CCOC(=O)c1c(C)[nH]c(C(=O)C(C)OC(=O)c2cccc(OCc3c(C)noc3C)c2)c1C (stereo not drawn)	NR2E3 ag-2 76 | NR2E3 ag confirm 83 | VP16 counter inactive
Cc1sc2nc(CSCC(=O)Nc3ccccc3C#N)[nH]c(=O)c2c1C	none
O=S(=O)(Nc1cccc(-c2cn3cccnc3n2)c1)c1ccc(-c2ccccc2)cc1	none | NR2E3 ag confirm inactive | VP16 counter inactive
O=C1C=CC2(C=C1)O[C@H](Cc1ccccc1)[C@@H](Cc1ccccc1)O2	NR2E3 ag-2 100 (no result: 697 NFkB inh, NR2E3 ag-1, Jurkat NFkB inh) | NR2E3 ag confirm 100 | VP16 counter inactive
Cc1cc(N/N=C/c2ccc(F)cc2)nc(NCc2ccccc2)n1	none
O=C(Cc1ccccc1)NCCS(=O)(=O)N1CCN(c2ccccc2)CC1	none
COCCn1cnnc1SCC(=O)Nc1cccc(S(=O)(=O)N(C)c2ccccc2)c1	none
COc1ccc(S(=O)(=O)N2CCCc3ccccc32)cc1OC	none
C[C@@H]1NS(=O)(=O)c2cccc(Cl)c2O[C@@H]1c1ccccc1	none (no result: 697 NFkB inh, NR2E3 ag-1, Gli-Sufu antag, NR2E3 ag-2, Jurkat NFkB inh)
Cc1ccc(S(=O)(=O)NCc2ccc(C(=O)NCc3cccnc3)cc2)cc1	none (no result: GalR3 antag, Gli-Sufu antag, NR2E3 ag-2)

Screening results as filed in PubChem.
